Measured values as given in ChEMBL document CHEMBL6134900 (J Med Chem, 2025).
The source made the active and inactive calls. No cut-off for these calls is given here.

What was measured:
[1] = molecular target: T1, Protein cereblon/SWI/SNF-related matrix-associated actin-dependent regulator of chromatin subfamily A member 2 (Homo sapiens, UniProt P51531+Q96SW2); assay: PROTAC activity at CRBN/SMARCA2 in human H322 cells harboring mutated SMARCA4 assessed as induction of SMARCA2 degradation incubated for 48 hrs by immunoblot analysis; type: cell-based
Procedure, shortened: (§1)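 SMARCA4-mutant H322, HCC515, H2030 and H2126 cells were treated as indicated. SMARCA2 was immunoblotted in RIPA lysates and quantified after normalisation to β-actin. Expression is given relative to DMSO-treated cells, and Dmax was derived by nonlinear regression.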
Target sequence in this assay (P51531 whole entry, looked up, change not shown): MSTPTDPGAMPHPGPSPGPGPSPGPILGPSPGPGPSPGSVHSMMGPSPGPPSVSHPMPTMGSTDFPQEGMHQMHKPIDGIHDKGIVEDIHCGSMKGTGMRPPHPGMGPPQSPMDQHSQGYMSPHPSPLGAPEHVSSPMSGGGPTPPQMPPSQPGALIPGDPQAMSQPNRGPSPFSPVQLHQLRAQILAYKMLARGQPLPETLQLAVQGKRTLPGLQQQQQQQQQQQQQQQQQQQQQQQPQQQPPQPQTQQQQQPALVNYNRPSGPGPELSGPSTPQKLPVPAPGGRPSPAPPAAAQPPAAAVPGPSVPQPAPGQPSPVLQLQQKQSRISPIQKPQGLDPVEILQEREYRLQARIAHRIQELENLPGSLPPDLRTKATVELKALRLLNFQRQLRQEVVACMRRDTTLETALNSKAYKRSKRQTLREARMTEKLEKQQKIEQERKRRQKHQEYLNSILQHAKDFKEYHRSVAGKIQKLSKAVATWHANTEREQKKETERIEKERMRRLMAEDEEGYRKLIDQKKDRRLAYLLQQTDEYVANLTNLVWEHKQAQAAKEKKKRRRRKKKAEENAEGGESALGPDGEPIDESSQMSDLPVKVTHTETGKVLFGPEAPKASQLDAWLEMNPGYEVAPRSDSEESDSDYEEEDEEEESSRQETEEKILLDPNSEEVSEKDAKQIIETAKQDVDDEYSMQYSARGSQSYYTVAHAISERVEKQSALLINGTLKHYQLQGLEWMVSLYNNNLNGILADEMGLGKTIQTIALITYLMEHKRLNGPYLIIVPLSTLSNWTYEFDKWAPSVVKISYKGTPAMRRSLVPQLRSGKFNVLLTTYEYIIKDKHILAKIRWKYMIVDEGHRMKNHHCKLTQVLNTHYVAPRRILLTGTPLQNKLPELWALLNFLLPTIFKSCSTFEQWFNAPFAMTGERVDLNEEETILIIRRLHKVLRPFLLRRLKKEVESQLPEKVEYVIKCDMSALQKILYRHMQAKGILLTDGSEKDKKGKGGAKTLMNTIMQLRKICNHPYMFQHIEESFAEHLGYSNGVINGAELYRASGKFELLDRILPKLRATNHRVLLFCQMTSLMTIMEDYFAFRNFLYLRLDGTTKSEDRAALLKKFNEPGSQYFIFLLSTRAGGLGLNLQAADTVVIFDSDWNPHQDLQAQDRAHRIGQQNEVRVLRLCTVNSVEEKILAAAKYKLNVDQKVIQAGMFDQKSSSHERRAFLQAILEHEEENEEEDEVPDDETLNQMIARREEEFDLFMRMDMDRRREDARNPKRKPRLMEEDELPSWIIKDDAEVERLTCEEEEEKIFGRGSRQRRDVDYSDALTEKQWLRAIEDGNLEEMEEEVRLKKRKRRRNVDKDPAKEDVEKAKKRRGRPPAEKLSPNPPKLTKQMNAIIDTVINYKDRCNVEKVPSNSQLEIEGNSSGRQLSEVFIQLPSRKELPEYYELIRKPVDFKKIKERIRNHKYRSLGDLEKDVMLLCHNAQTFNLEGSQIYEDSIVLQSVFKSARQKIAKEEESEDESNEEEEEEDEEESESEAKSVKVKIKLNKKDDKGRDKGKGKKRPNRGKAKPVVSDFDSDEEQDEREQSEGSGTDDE
Target sequence in this assay (Q96SW2 whole entry, looked up, change not shown): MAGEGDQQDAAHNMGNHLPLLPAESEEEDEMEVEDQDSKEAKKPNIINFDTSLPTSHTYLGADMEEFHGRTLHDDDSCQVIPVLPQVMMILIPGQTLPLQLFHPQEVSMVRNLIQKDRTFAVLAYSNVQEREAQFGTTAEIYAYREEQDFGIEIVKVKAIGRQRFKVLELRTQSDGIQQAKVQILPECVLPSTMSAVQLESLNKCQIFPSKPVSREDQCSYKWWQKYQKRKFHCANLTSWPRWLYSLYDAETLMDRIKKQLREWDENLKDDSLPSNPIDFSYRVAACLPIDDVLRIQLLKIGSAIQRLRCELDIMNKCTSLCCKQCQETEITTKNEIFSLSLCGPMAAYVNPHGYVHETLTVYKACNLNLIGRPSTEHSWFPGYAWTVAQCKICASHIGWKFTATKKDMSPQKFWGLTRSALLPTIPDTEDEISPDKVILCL

[2] = molecular target: T1, Protein cereblon/SWI/SNF-related matrix-associated actin-dependent regulator of chromatin subfamily A member 2; assay: PROTAC activity at CRBN/SMARCA2 in human HCC515 cells harboring mutated SMARCA4 assessed as induction of SMARCA2 degradation incubated for 48 hrs by immunoblot analysis; type: cell-based; procedure, shortened: as §1
Target sequence in this assay (P51531 whole entry, looked up, change not shown): as the sequence (P51531 whole entry, looked up, change not shown) above
Target sequence in this assay (Q96SW2 whole entry, looked up, change not shown): as the sequence (Q96SW2 whole entry, looked up, change not shown) above

[3] = AUC (0 to last) in male CD-1 (ICR) mouse at 25 mg/kg, po measured up to 24 hrs by LC-MS/MS analysis; type: ADME, organism-based; details: in vivo
Procedure, shortened: (§2)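 Single 25 mg/kg dose. IP vehicle was 5% DMSO/5% solutol/90% water at 1.25 mg/mL, final pH 4.39, clear solution. Oral vehicle was 0.5% methylcellulose/0.2% Tween 80 in water, opaque suspension. Plasma sampled at 0.25, 0.5, 1, 2, 4, 8 and 24 h. Plasma protein-precipitated with internal standard in acetonitrile, then LC-MS/MS. n = 3 mice per time point, mean.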

[4] = AUC (0 to last) in male CD-1 (ICR) mouse at 25 mg/kg, ip measured up to 24 hrs by LC-MS/MS analysis; type: ADME, organism-based; details: in vivo; procedure, shortened: as §2
[5] = AUC (0 to infinity) in male CD-1 (ICR) mouse at 25 mg/kg, ip measured up to 24 hrs by LC-MS/MS analysis; type: ADME, organism-based; details: in vivo; procedure, shortened: as §2
NCI-H1693 = assay: Inhibition of colony formation in human NCI-H1693 cells harboring SMARCA4 mutant incubated for 9 to 14 days by crystal violet staining based assay; type: functional, cell-based; details: for inhibition: dose 0.001-10 µM, time 9-14 day
Procedure, shortened: (§3)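 Single cells, 0.5–2 × 10^3 per well in 6-well plates, in RPMI with 10% FBS. Grown 9–14 days in drug-containing medium, refreshed every fifth day. Fixed in 10% formalin, stained with 0.01% crystal violet. Total colony area quantified and expressed relative to DMSO. n = 3 biological replicates. IC50 ratio is wild-type over mutant.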

[6] = molecular target: T1, Protein cereblon/SWI/SNF-related matrix-associated actin-dependent regulator of chromatin subfamily A member 2; assay: PROTAC activity at CRBN/SMARCA2 in human NCI-H2126 cells harboring mutated SMARCA4 assessed as induction of SMARCA2 degradation incubated for 48 hrs by immunoblot analysis; type: cell-based; procedure, shortened: as §1
Target sequence in this assay (P51531 whole entry, looked up, change not shown): as the sequence (P51531 whole entry, looked up, change not shown) above
Target sequence in this assay (Q96SW2 whole entry, looked up, change not shown): as the sequence (Q96SW2 whole entry, looked up, change not shown) above

[7] = molecular target: T2, Protein cereblon/SWI/SNF-related matrix-associated actin-dependent regulator of chromatin subfamily A member 4 (Homo sapiens, UniProt P51532+Q96SW2); assay: PROTAC activity at CRBN/SMARCA4 in human NCI-H1792 cells harboring wild type SMARCA4 assessed as induction of SMARCA4 degradation incubated for 48 hrs by immunoblot analysis; type: cell-based
Procedure, shortened: (§4)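 H1792 (SMARCA4-WT) cells in RPMI with 10% FBS were treated with 1 nM–10 μM for 24 or 48 h. Cells were lysed in RIPA and immunoblotted for SMARCA2, SMARCA4 and β-actin. Bands were quantified and normalised to β-actin, with DMSO set at 100%. DC50 and Dmax were derived by nonlinear regression. n = 3 biological replicates.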

NCI-H1568 = assay: (§5) Inhibition of colony formation in human NCI-H1568 cells harboring SMARCA4 mutant incubated for 9 to 14 days by crystal violet staining based assay; type: functional, cell-based; details: dose 0.001-10 µM, time 9-14 day; procedure, shortened: as §3
[8] = as §5; type: functional, cell-based; procedure, shortened: as §3
[9] = Metabolic stability in mouse liver microsomes assessed as compound remaining by measuring fold change in absence of NADPH measured after 60 mins by LC-MS/MS analysis; type: ADME, Microsome; details: 1 h
Procedure, shortened: (§6)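 Microsomes at 0.5 mg protein/mL preincubated with compound for 10 min at 37 °C. The NCF60 control received 100 mM potassium phosphate buffer in place of the NADPH regenerating system and was incubated 1 h at 37 °C. Quenched with cold acetonitrile containing tolbutamide and labetalol internal standards, centrifuged, supernatant analyzed by LC-MS/MS. Fraction remaining reported.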

[10] = molecular target: T1, Protein cereblon/SWI/SNF-related matrix-associated actin-dependent regulator of chromatin subfamily A member 2; assay: PROTAC activity at CRBN/SMARCA2 in human NCI-H1792 cells harboring wild type SMARCA4 assessed as induction of SMARCA2 degradation incubated for 24 hrs by immunoblot analysis; type: cell-based; procedure, shortened: as §4
Target sequence in this assay (P51531 whole entry): as the sequence (P51531 whole entry, looked up, change not shown) above
Target sequence in this assay (Q96SW2 whole entry): as the sequence (Q96SW2 whole entry, looked up, change not shown) above

[11] = molecular target: T2, Protein cereblon/SWI/SNF-related matrix-associated actin-dependent regulator of chromatin subfamily A member 4; assay: PROTAC activity at CRBN/SMARCA4 in human NCI-H1792 cells harboring wild type SMARCA4 assessed as induction of SMARCA4 degradation incubated for 24 hrs by immunoblot analysis; type: cell-based; procedure, shortened: as §4
[12] = Cmax in male CD-1 (ICR) mouse at 25 mg/kg, ip measured up to 24 hrs by LC-MS/MS analysis; type: ADME, organism-based; details: in vivo; procedure, shortened: as §2
[13] = Cmax in male CD-1 (ICR) mouse at 25 mg/kg, po measured up to 24 hrs by LC-MS/MS analysis; type: ADME, organism-based; details: in vivo; procedure, shortened: as §2
[14] = molecular target: T1, Protein cereblon/SWI/SNF-related matrix-associated actin-dependent regulator of chromatin subfamily A member 2; assay: PROTAC activity at CRBN/SMARCA2 in human NCI-H1792 cells harboring wild type SMARCA4 assessed as induction of SMARCA2 degradation incubated for 48 hrs by immunoblot analysis; type: cell-based; procedure, shortened: as §4
Target sequence in this assay (P51531 whole entry): as the sequence (P51531 whole entry, looked up, change not shown) above
Target sequence in this assay (Q96SW2 whole entry): as the sequence (Q96SW2 whole entry, looked up, change not shown) above

[15] = (§7) Inhibition of colony formation in human HCC44 cells harboring wild type SMARCA4 incubated for 9 to 14 days by crystal violet staining based assay; type: functional, cell-based; procedure, shortened: as §3
HCC44 = assay: as §7; type: functional, cell-based; details: dose 0.001-10 µM, time 9-14 day; procedure, shortened: as §3
[16] = Half life in male CD-1 (ICR) mouse at 25 mg/kg, ip measured up to 24 hrs by LC-MS/MS analysis; type: ADME, organism-based; details: in vivo; procedure, shortened: as §2
[17] = molecular target: T1, Protein cereblon/SWI/SNF-related matrix-associated actin-dependent regulator of chromatin subfamily A member 2; assay: PROTAC activity at CRBN/SMARCA2 in human NCI-H1792 cells harboring wild type SMARCA4 assessed as induction of SMARCA2 degradation incubated up to 96 hrs by immunoblot analysis; type: cell-based
NCI-H2122 = assay: (§8) Inhibition of colony formation in human NCI-H2122 cells harboring wild type SMARCA4 incubated for 9 to 14 days by crystal violet staining based assay; type: functional, cell-based; details: dose 0.001-10 µM, time 9-14 day; procedure, shortened: as §3
[18] = as §8; type: functional, cell-based; procedure, shortened: as §3
[19] = molecular target: T1, Protein cereblon/SWI/SNF-related matrix-associated actin-dependent regulator of chromatin subfamily A member 2; assay: PROTAC activity at CRBN/SMARCA2 in human NCI-H2030 cells harboring mutated SMARCA4 assessed as induction of SMARCA2 degradation incubated for 48 hrs by immunoblot analysis; type: cell-based; procedure, shortened: as §1
Target sequence in this assay (P51531 whole entry, looked up, change not shown): as the sequence (P51531 whole entry, looked up, change not shown) above
Target sequence in this assay (Q96SW2 whole entry, looked up, change not shown): as the sequence (Q96SW2 whole entry, looked up, change not shown) above

[20] = Metabolic stability in human liver microsomes assessed as compound remaining by measuring fold change in absence of NADPH measured after 60 mins by LC-MS/MS analysis; type: ADME, Microsome; details: 1 h; procedure, shortened: as §6
[21] = molecular target: T1, Protein cereblon/SWI/SNF-related matrix-associated actin-dependent regulator of chromatin subfamily A member 2; assay: PROTAC activity at CRBN/SMARCA2 in CRBN knockout human H322 cells harboring SMARCA4 mutant assessed as induction of SMARCA2 degradation at 0.1 uM by immunoblot analysis; type: cell-based

T2 sequence (P51532 whole entry): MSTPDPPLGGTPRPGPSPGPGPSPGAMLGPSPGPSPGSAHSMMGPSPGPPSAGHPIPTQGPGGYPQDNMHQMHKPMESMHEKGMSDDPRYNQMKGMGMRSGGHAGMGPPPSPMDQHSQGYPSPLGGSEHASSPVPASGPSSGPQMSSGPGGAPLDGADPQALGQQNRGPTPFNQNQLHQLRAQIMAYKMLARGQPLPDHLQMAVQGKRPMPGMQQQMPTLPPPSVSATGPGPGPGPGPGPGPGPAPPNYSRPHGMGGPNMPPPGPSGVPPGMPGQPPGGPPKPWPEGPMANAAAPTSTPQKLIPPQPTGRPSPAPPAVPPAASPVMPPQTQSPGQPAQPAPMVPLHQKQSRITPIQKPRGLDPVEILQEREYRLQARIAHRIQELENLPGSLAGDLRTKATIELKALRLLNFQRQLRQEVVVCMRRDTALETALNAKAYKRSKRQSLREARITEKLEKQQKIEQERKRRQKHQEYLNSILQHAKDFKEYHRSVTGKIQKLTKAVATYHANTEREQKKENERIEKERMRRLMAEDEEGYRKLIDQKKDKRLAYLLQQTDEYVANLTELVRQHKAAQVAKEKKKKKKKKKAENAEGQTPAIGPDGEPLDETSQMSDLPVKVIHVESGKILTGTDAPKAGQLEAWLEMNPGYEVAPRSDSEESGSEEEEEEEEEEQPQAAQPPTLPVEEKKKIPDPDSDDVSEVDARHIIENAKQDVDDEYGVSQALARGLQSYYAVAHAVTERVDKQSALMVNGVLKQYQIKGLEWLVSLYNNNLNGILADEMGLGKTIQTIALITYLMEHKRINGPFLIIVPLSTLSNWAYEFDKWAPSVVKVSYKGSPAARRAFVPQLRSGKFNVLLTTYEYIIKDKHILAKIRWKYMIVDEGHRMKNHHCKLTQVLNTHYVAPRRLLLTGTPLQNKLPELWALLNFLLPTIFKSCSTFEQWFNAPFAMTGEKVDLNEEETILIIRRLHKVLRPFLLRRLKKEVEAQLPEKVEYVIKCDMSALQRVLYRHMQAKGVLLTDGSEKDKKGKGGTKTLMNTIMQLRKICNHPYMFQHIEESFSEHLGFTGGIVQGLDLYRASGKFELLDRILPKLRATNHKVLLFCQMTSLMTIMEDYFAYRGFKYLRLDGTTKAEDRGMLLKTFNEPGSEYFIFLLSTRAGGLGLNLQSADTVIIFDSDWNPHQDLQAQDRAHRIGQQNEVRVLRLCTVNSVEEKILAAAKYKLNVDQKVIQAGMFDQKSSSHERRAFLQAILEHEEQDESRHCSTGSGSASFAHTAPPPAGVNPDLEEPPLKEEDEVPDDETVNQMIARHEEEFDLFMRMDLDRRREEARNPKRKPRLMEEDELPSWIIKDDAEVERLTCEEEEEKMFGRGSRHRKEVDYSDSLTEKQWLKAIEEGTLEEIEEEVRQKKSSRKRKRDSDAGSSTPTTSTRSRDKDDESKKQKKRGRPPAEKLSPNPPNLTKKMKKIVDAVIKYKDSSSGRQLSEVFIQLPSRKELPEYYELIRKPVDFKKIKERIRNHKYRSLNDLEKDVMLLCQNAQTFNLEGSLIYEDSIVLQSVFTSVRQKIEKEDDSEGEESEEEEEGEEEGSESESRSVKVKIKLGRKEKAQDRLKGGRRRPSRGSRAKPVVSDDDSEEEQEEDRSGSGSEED
T2 sequence (Q96SW2 whole entry): as the sequence (Q96SW2 whole entry, looked up, change not shown) above

| Compound | DC50 [1] [nM] | DC50 [2] [nM] | AUClast [3] [ng·h/mL] | AUClast [4] [ng·h/mL] | AUC [5] [ng·h/mL] | IC50 (NCI-H1693) [nM] | inhibition (NCI-H1693) | DC50 [6] [nM] | DC50 [7] [nM] | inhibition (NCI-H1568) | IC50 [8] [nM] | fold change (FC) [9] | DC50 [10] [nM] | DC50 [11] [nM] | Cmax [12] [ng/mL] | Cmax [13] [ng/mL] | DC50 [14] [nM] | IC50 [15] [µM] | inhibition (HCC44) | t1/2 [16] [h] | further results |
| --- | --- | --- | --- | --- | --- | --- | --- | --- | --- | --- | --- | --- | --- | --- | --- | --- | --- | --- | --- | --- | --- |
| Nc1nnc(-c2ccccc2O)cc1N1CCN(Cc2ccc(N3CCC(CN4CCN(c5ccc6c(c5)C(=O)N(C5CCC(=O)NC5=O)C6=O)CC4)CC3)c(F)c2)CC1 (stereo unspecified) | 6.4 | 10.6 | 12079.3 | 23213.7 | 68813 | 78 | Dose-dependent-effect | 1.2 | 381 | Dose-dependent-effect | 78 | 0.935 | 69 | 135 | 1756.3 | 649.3 | 60 | 10 | Dose-dependent-effect | 44.8 | Activity [17]: Active; inhibition (NCI-H2122): Dose-dependent-effect; IC50 ([18]; dose 0.001-10 µM, time 9-14 day): 10 µM; DC50 [19]: 12.7 nM; fold change (FC) [20]: 0.33 |
| Nc1nnc(-c2ccccc2O)cc1N1CCN(Cc2ccc(N3CCN(CCOc4cccc5c4C(=O)N(C4CCC(=O)NC4=O)C5=O)CC3)c(F)c2)CC1 (stereo unspecified) | 1 | 1.2 | 4743 | 19365.3 | 27108.3 | 11 | Dose-dependent-effect | 1.6 | 149 | Dose-dependent-effect | 11 | 0.368 | 8.1 | 19 | 2039.7 | 587 | 16 | 9.1 | Dose-dependent-effect | 13 | Activity [21]: inactive; Activity [17]: Active; More Potent And Fastest Degradation Observed; inhibition (NCI-H2122): Dose-dependent-effect; IC50 ([18]; Homo sapiens, NCI-H2122, read-out: IC50): 9.1 µM; DC50 [19]: 10.3 nM; fold change (FC) [20]: 0.501 |
